For one substance, Kd results are on record in PMC5026623 (Circulation research, 2016).

pKd: −log10 of the molar value.

This test addresses apoA1 (Homo sapiens, UniProt P02647). As to the kind of experiment: surface plasmon resonance, protein immobilised on CM5 chip. The format is binding. In outline: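 Biosensor binding-kinetics run: apoA1 covalently coupled to a CM5 sensor chip, with apoA2 and apoE coupled the same way for comparison. Kinetics of test lipid binding to the immobilised protein recorded.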
In general terms: Surface plasmon resonance follows binding to a sensor surface in real time, without labels.

Sequence of apoA1 (P02647 25-267): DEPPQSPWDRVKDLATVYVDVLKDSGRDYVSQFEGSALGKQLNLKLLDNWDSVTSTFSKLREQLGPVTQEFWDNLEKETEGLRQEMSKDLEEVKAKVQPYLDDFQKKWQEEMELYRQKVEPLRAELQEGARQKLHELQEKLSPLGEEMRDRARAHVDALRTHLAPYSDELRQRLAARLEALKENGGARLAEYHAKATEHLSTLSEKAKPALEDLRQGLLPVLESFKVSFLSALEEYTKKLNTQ

For orientation: pKd means the Kd on a negative log10 scale, so that one unit is a factor of ten. Read a low pKd as a high Kd. The substance PIP2 gave a pKd of 6.85.
